Data: ChEMBL document CHEMBL1833943, “Synthesis and structure-activity relationships of varied ether linker analogues of the antitubercular drug (6S)-2-nitro-6-{[4-(trifluoromethoxy)benzyl]oxy}-6,7-dihydro-5h-imidazo[2,1-b][1,3]oxazine (PA-824)” (J Med Chem, 2011)
In brackets after ≈: the same amount, converted by molar mass.

Tests used:
[1] = Metabolic stability in CD1 mouse liver microsomes at 1 uM measured as compound remaining after 1 hr by LC/MS/MS analysis; format: ADME, Microsome; details: read-out: Stability
[2] = Aqueous solubility of the compound in 0.1 M hydrochloric acid at pH 1 by HPLC analysis; format: physicochemical
[3] = tested on: Mycobacterium tuberculosis; assay: Antituberculosis activity against Mycobacterium tuberculosis H37Rv under aerobic conditions by microplate alamar blue assay; format: functional
[4] = Aqueous solubility of the compound in water at pH 7 by HPLC analysis; format: physicochemical
Method in brief: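 Solubility measured in water at pH 7 and 20 °C, quantified by HPLC.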

[5] = tested on: Mycobacterium tuberculosis; assay: Antituberculosis activity against Mycobacterium tuberculosis H37Rv under anaerobic conditions by fluorescence based low-oxygen-recovery assay; format: functional
[6] = Metabolic stability in human liver microsomes at 1 uM measured as compound remaining after 1 hr by LC/MS/MS analysis; format: ADME, Microsome; details: read-out: Stability
[7] = tested on: Mycobacterium tuberculosis; assay: Antituberculosis activity against Mycobacterium tuberculosis H37Rv infected in BALB/c mouse acute infection model assessed as fold reduction in bacterial CFU in lungs at 100 mg/kg, po administered for 5 days a week for 3 weeks beginning on day 11 postinfection relative to PA-824; format: functional
Method in brief: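 Mice with acute M. tb infection dosed orally at 100 mg/kg daily, 5 days each week, standard 3 week assay. Lung CFUs counted. Value is the fold CFU decrease for the compound divided by the fold CFU decrease for the internal reference standard run in the same experiment.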

[8] = Metabolic stability in human liver microsomes at 1 uM measured as compound remaining after 45 mins by LC/MS/MS analysis; format: ADME, Microsome; details: read-out: Stability
Mus musculus = assay: Toxicity in Mycobacterium tuberculosis H37Rv infected BALB/c mouse at 100 mg/kg, po administered for 5 days a week for 3 weeks beginning on day 11 postinfection; format: organism-based; design: dose 100 mg/kg, route oral; details: in vivo
[9] = tested on: Mycobacterium tuberculosis; assay: Antituberculosis activity against Mycobacterium tuberculosis H37Rv infected in BALB/c mouse chronic infection model assessed as fold reduction in bacterial CFU in lungs at 100 mg/kg, po administered for 5 days a week for 3 weeks beginning on day 70 postinfection relative to OPC-67683; format: functional
Method in brief: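 Chronic M. tb infection model with dosing starting ~70 days post infection, once bacteria are in a plateau phase of growth. Oral 100 mg/kg daily, 5 days/week, 3 weeks. Lung CFUs counted. Value is the fold CFU reduction for the compound relative to the fold reduction for the reference agent.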

Row | SMILES | remaining at 1 h, 1 µM [1] | MIC [3] | solubility [4] | MIC [5] | remaining at 1 h, 1 µM [6] | remaining at 0.75 h, 1 µM [8] | other results
1 | O=[N+]([O-])c1cn2c(n1)OC[C@@H](OCC#Cc1ccc(-c3ccc(OC(F)(F)F)cc3)nc1)C2 | 90% | 0.09 µM (≈ 0.0414 µg/mL) | 0.72 µg/mL (≈ 1.56 µM) | 0.52 µM (≈ 0.239 µg/mL) | 93% | – | solubility [2]: 4 µg/mL (≈ 8.69 µM); fold change (FC) [7]: 1
2 | C[C@@H](O[C@@H]1COc2nc([N+](=O)[O-])cn2C1)c1ccc(OC(F)(F)F)cc1 | – | – | – | – | – | 60% | –
3 | C[C@H](O[C@@H]1COc2nc([N+](=O)[O-])cn2C1)c1ccc(OC(F)(F)F)cc1 | – | – | – | – | – | 73% | –
4 | CC(O[C@@H]1COc2nc([N+](=O)[O-])cn2C1)c1ccc(-c2ccc(OC(F)(F)F)cc2)cc1 (some centres not stated) | 92% | 0.19 µM (≈ 0.0854 µg/mL) | 0.84 µg/mL (≈ 1.87 µM) | 1.5 µM (≈ 0.674 µg/mL) | 100% | – | Activity (Mus musculus): Toxic
5 | O=[N+]([O-])c1cn2c(n1)OC[C@@H](OCc1ccc(OC(F)(F)F)cc1)C2 [PRETOMANID] | – | – | – | – | – | 93% | fold change (FC) [9]: 0.14
